Screening data as filed in PubChem BioAssay.
Sampled rows, rich in hits. Any-hit rate of the full collection: about 3%.
HNF4A DNA FP – change in binding of human HNF4 alpha to DNA; 360,000 compounds, 0.3% hits; P41235; AID 1224865; activity change, % at 10 µM; HNF4a-FITC DNA binding, fluorescence polarization, 1 h; in the data active means activity change above about 30%, passing the limit was not always enough
Target sequence (P41235 whole entry, looked up): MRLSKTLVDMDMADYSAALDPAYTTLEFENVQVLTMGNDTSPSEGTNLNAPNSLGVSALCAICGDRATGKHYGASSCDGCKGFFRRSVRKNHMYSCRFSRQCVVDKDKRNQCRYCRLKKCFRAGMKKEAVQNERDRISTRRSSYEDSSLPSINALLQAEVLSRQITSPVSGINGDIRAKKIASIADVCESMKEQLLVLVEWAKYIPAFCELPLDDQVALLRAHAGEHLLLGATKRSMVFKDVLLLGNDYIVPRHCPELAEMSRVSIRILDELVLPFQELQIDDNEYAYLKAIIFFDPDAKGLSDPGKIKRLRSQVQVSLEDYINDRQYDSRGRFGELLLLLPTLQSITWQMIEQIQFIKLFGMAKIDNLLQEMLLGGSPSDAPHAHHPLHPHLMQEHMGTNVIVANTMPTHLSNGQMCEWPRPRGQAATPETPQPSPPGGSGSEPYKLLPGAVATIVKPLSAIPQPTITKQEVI
Granule exo inh – lytic granule exocytosis inhibition; TALL-104 LAMP-1 surface exposure, flow cytometry; cells stimulated with thapsigargin and PMA; inhibition, % at 10 µM; 360,000 compounds, 0.66% hits; AID 651702;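 active means inhibition above about 55%, limit read from the data; inconclusive means no clear call, values can overlap the other calls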
SENP1 FRET inh – inhibitors of human SENP1 SUMO protease catalytic domain; Q9P0U3; recombinant SENP1 catalytic domain, CyPet-SUMO1-YPet FRET cleavage; inhibition, % at 10 µM; 360,000 compounds, 0.21% hits;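 active means inhibition at least 30% at 10 µM, raw YFP signal under a set limit, fluorescence ratio 0.5 to 1.5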
Target sequence (Q9P0U3 419-644 limits assumed): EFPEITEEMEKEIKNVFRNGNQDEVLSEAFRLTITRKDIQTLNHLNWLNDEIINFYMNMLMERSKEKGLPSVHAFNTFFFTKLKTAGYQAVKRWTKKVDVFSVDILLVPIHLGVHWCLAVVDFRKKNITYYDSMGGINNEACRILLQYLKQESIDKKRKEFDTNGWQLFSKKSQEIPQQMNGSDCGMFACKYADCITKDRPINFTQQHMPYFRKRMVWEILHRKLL
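Test system: recombinant human SENP1 catalytic domain, His6-tagged / Medium: pH 8 Tris buffer with EDTA, NaCl, BME, BSA, NP40, catalase / Also added: SUMO1 FRET substrate flanked by Cypet and Ypet, 25 nM / Times: 50 min reaction at room temperature / Signal: FRET, CFP and YFP emission / Control set: no-enzyme low control and enzyme-plus-DMSO high control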
DSG3 Ab inh – inhibitors of pemphigus antibody binding to human desmoglein-3; P32926; DSG3-coupled beads, scFv-anti-DSG3-GFP binding, flow cytometry; stronger effect = lower value; binding (percent of control), % at 10 µM; 310,000 compounds, 0.48% hits; AID 588358;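 active means binding more than 3 SD below its plate's average and above zero; inconclusive means below that plate limit but binding exactly zero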
Myeloid diff 2 – promotes myeloid progenitor differentiation | ER-HoxA9 myeloid progenitors, lysozyme-GFP differentiation, flow cytometry | AID 624256 | calls only at 10 µM | 360,000 compounds, 1% hits;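 active means normalized GFP-positive differentiation at or above the plate's own cutoff, the solvent-only control mean plus 3 SD; inconclusive means no clear call, values can overlap the other calls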;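 further: cells exposed to compound for four days before flow analysis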
H9c2 protect – myocardial damage modulation in H9c2 cells | H9c2 cardiomyocytes, H2O2 injury protection, ATPLite, 2 h | protection from H2O2 cell death, % at 20 µM | 360,000 compounds, 0.63% hits;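 active means compounds giving at least 50% protection of heart cells from peroxide-induced death in the single-dose screen, raw or plate-pattern-corrected value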
Myeloid diff CP1 – compounds promoting myeloid differentiation. shares compounds with Myeloid diff 2. ER-HoxA9 myeloid progenitors, GFP/Mac1 double-positive flow. calls only. 2,300 compounds, 2% hits. AID 651706;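 active means share of green or green-and-red cells above 9 and 9% in run 1 or 4 and 3% in run 2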
GFP autofluor – flagged as fluorescent in myeloid differentiation counter-screen; shares compounds with Myeloid diff 2; ER-HoxA9 myeloid progenitors, no estrogen, GFP autofluorescence flow cytometry; vehicle wells 0%, positive control 100%; fluorescence response, % (test concentration not listed); 2,300 compounds, 7.4% hits; AID 651707;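 active means over 5% cells positive for green fluorescent reporter, or over 2% positive for both it and APC stain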
Granule exo CP1 – lytic granule exocytosis inhibition. inhibition, % at 10 µM. 1,500 compounds, 11% hits. shares compounds with Granule exo inh. TALL-104 cells, LAMP-1 externalization, flow cytometry; stimulated with PMA plus thapsigargin; in the data active means inhibition above about 60%
HNF4a DNA conf – change in binding of human HNF4 alpha to DNA, retest; HNF4A-FITC DNA binding, fluorescence polarization, 1 h; AID 1224897; activity change, % at 12.5 µM; shares compounds with HNF4A DNA FP; 210 compounds, 99% hits; call rule not given here
Of the large screens only hits and unclear results are named; the others gave an inactive call (follow-up assays come after a bar, where shown).

O=C(OCc1nc2ccccc2s1)c1ccco1	Granule exo inh 74.6 | Granule exo CP1 inactive
Cc1cnc(C(=O)OCC(=O)Nc2ccccc2[N+](=O)[O-])cn1	none
CC(=O)Nc1ccc(S(=O)(=O)NC2(C(F)(F)F)N=C(c3ccccc3)NC2=O)cc1 (centres undefined)	none | Myeloid diff CP1 inactive | GFP autofluor inactive
CCC(CO)Oc1cc(NC(=O)c2cccc(Cl)c2)c2ncn(C(C)C)c2c1 (centres undefined)	none
CCOC(=O)c1ccc(NC(=O)COc2ccc(CNC3CCCCC3)cc2OC)cc1	Granule exo inh 59.9 | Granule exo CP1 inactive
O=C(c1ccc2ccccc2c1)C1CCCN(C(=O)c2cccnc2)C1 (centres undefined)	Granule exo inh 65.8 | Granule exo CP1 inactive
Cc1cccc(N2CCN(S(=O)(=O)c3c(C)nc4scc(C)n4c3=O)CC2)c1C	none (no result: DSG3 Ab inh)
COc1cccc(CC(=O)OCC(=O)NCC(=O)Nc2cccc(C)c2C)c1	none
N/C(=N\NS(=O)(=O)c1ccc(Cl)cc1)c1ccccn1	none
O=C(Nc1ccc(Oc2nnc(-c3ccccc3)c3ccccc23)cc1)c1ccccc1	none
COc1ccc(NC(=O)/C(=C\c2ccco2)NC(=O)c2ccco2)cc1	none (no result: DSG3 Ab inh) | Myeloid diff CP1 inactive | GFP autofluor inactive
Cc1ccc(S(=O)(=O)N2[C@H](CC(=O)OCc3ccccc3)OC[C@@H]2C(C)C)cc1	none (no result: DSG3 Ab inh, H9c2 protect)
Cc1ccc(NC(=O)c2cc(S(=O)(=O)N3CCOCC3)c(Br)s2)cc1	none (no result: DSG3 Ab inh)
CCCCSCCCNC(=O)c1ccc(CS(=O)(=O)c2ccccc2OC)o1	Granule exo inh 94.0 | Granule exo CP1 inactive
O=c1c2ccccc2c(/C=N/NS(=O)(=O)c2ccccc2)c(O)n1-c1ccccn1	none | Myeloid diff CP1 inactive | GFP autofluor inactive
CCC1=C2CC[C@H]3C(=O)N(C)C(=O)[C@H]3[C@H]2[C@@]2(Cc3ccccc3)C(=NCC(=O)OC)OC(=O)N2C1=O	Granule exo inh 84 | Granule exo CP1 inactive
CN(C)c1ccc(C=NN2C(=O)CSC2=S)c(Cl)c1	HNF4A DNA FP 86.9, Myeloid diff 2 active | Myeloid diff CP1 inactive | GFP autofluor inactive | HNF4a DNA conf 88.4
C[C@@H]1CN([C@@H](C)CO)C(=O)c2cc(NC(=O)Nc3ccc4c(c3)OCO4)ccc2O[C@H]1CN(C)S(=O)(=O)c1cn(C)cn1	Granule exo inh 63.6 | Granule exo CP1 inactive
Fc1ccc(CNC2CCN(Cc3ccccc3)CC2)cc1	Granule exo inh 62.5 | Granule exo CP1 inactive
Cc1ccc(-c2cc(C(=O)NN=C3CCCC3)c3ccccc3n2)cc1	none | Myeloid diff CP1 inactive | GFP autofluor inactive
CCOCCCNC(=O)Cc1c(C(=O)O)[nH]c2ccc(Cl)cc12	none | Myeloid diff CP1 inactive | GFP autofluor inactive
FC(F)(F)c1cccc(NC(=S)N(CCCN2CCCC2)Cc2cccn2Cc2ccc(Cl)cc2)c1	Granule exo inh 68.3, Myeloid diff 2 active | Myeloid diff CP1 inactive | GFP autofluor 41.2 | Granule exo CP1 inactive
CCOC(=O)N1CCN(C(=O)c2cccc(S(=O)(=O)Nc3ccccc3Cl)c2)CC1	none
COc1ccc(Cc2nc3ccc(C(=O)NC(C)C)cc3o2)cc1	none | Myeloid diff CP1 inactive | GFP autofluor inactive
C=CCc1cccc(C=Nc2cc(Br)ccc2O)c1O	Myeloid diff 2 active | Myeloid diff CP1 inactive | GFP autofluor inactive
O=C(c1cccs1)N1CCCC(c2nc3c(nnn3Cc3c(Cl)cccc3Cl)c(=O)[nH]2)C1 (centres undefined)	Granule exo inh 76.8 | Granule exo CP1 inactive
CCC(C)NC(=O)c1ccc2nc(Cc3ccc(OC)cc3)oc2c1 (centres undefined)	none
CSc1ncccc1C(=O)OC(C)C(=O)Nc1cccc(S(=O)(=O)N2CCOCC2)c1 (centres undefined)	none
OCc1ccccc1OCCCN1CCC(Cc2ccccc2)CC1	Granule exo inh 69.1 | Granule exo CP1 inactive
COc1ccc(OC)c(-c2csc(NC(=O)Cc3ccccc3)n2)c1	Granule exo inh 59.0 | Granule exo CP1 inactive
C=CCN1C=C/C(=C\C=C(C#N)C#N)c2ccccc21	HNF4A DNA FP 94.4, Myeloid diff 2 active | Myeloid diff CP1 inactive | GFP autofluor inactive | HNF4a DNA conf 111.2
COc1ccccc1C1CC(c2ccc(Br)cc2)=NN1C(=O)c1cccnc1 (centres undefined)	none | Myeloid diff CP1 inactive | GFP autofluor inactive
COc1cccc(C(=O)Oc2ccccc2/C=C\C(=O)c2cc3ccccc3o2)c1	Granule exo inh 86.2, Myeloid diff 2 inconclusive | Granule exo CP1 inactive
O=C1S/C(=C\c2ccc(N3CCOCC3)o2)C(=O)N1c1ccccc1	Granule exo inh 67.7, Myeloid diff 2 active | Myeloid diff CP1 inactive | GFP autofluor 9.6 | Granule exo CP1 inactive
CCOC(=O)C1=C(C)NC(=O)NC1c1ccc([N+](=O)[O-])o1 (centres undefined)	none
O=C(CSc1nnc(SCc2cccc3ccccc23)s1)N/N=C/c1c[nH]c2ccccc12	none
CCOc1cc(N2CCOCC2)c(OCC)cc1NC(=O)c1ccccc1	none
C[C@H](O)CNC(=O)c1[nH]cnc1C(=O)Nc1ccc(CNC(=O)OC(C)(C)C)cc1	none (no result: DSG3 Ab inh)
COC(=O)CCCCCN1C(=O)NC(c2ccccc2)C(C(=O)OCc2ccccc2)=C1C (centres undefined)	none | Myeloid diff CP1 inactive | GFP autofluor inactive
CCN(CC)CCNC(=O)CNC(=O)c1nn(-c2ccc(OC)c(OC)c2)c(=O)c2ccccc12	none
CC(=O)Nc1ccc(NC(=O)CSc2nnc(NC(=O)c3ccc(Br)o3)s2)cc1	none (no result: DSG3 Ab inh)
Cc1cccc(NC(=O)CC2CCC2)c1	none | Myeloid diff CP1 inactive | GFP autofluor inactive
COc1ccc(C(=O)C2CCCN(C(=O)c3cccnc3OC)C2)cc1F (centres undefined)	Granule exo inh 76.7 | Granule exo CP1 inactive
O=S(=O)(Nc1ccc(Cl)cn1)c1ccc2c(c1)OCCO2	none
O=C(Nc1cccc(S(=O)(=O)N2CCCCC2)c1)c1ccc2c(=O)n3c(nc2c1)CCCCC3	none | Myeloid diff CP1 inactive | GFP autofluor inactive
COc1ccccc1C(OC(=O)c1cccs1)C(=O)NCC1CCCO1 (centres undefined)	Granule exo inh 61.4 | Granule exo CP1 inactive
Cc1ccc(-c2cc(C(F)(F)F)c(C#N)c(SCCC#N)n2)o1	none | Myeloid diff CP1 inactive | GFP autofluor inactive
CC(C)C(NS(=O)(=O)c1cccc(C(F)(F)F)c1)C(=O)N1CCc2ccccc2C1 (centres undefined)	Granule exo inh 76 | Granule exo CP1 inactive
O=C(/C=C\c1ccco1)NC(=S)Nc1ccccc1O	none | Myeloid diff CP1 inactive | GFP autofluor inactive
